Series [1] addresses Chymotrypsinogen A (Bos taurus) (UniProt P00766). Briefly: The second order inactivation rate constant was expressed as inhibition of chymotrypsin (ChT). Inhibitor concentrations were 3.4-70 uM. In short, it runs like this: (§1)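 Kitz–Wilson incubation method. Enzyme was preincubated with inhibitor (added in DMSO) in 0.1 M HEPES, 0.5 M NaCl, pH 7.5, at 25 °C. Aliquots were taken over time and diluted into pNA substrate: HLE MeO-Suc-Ala-Ala-Pro-Val-pNA (0.2–0.5 mM), PPE Suc-Ala-Ala-Ala-pNA, ChT and Cat G Suc-Val-Pro-Phe-pNA (0.4–0.5 mM). Release was read at 410 nm. kobs/[I] from ln(v0/vt) vs time. Mean of two determinations. Fast rates measured with equimolar inhibitor and enzyme.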

In series [2] the target is T1, Neutrophil elastase (Homo sapiens) (UniProt P08246).
T1 sequence (whole entry): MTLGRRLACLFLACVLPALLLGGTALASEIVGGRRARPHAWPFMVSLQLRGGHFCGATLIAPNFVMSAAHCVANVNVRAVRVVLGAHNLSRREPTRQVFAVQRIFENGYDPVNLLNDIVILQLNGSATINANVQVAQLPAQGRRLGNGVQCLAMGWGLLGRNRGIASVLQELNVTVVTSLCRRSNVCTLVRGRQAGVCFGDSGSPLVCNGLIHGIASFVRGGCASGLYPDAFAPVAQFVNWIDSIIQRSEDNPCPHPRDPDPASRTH
Briefly: Inhibition of human leukocyte elastase(HLE) at 0.7-1.7 uM. In short, it runs like this:
as §1

For series [3], the target named is T2, Chymotrypsin-like elastase family member 2A (Sus scrofa) (UniProt P08419).
T2 sequence (whole entry): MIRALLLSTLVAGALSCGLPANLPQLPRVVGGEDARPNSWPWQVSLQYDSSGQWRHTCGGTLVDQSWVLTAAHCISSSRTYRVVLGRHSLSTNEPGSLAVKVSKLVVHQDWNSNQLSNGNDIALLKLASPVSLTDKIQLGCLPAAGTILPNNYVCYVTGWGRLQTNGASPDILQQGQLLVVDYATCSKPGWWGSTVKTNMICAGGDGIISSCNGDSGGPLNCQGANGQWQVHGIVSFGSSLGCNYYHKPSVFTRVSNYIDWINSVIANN
Briefly: The second order inactivation rate constant was expressed as inhibition of porcine pancreatic elastase (PPE). Inhibitor concentrations were 34-56 uM. In short, it runs like this:
as §1

Series [4] can be described thus: Half-life for hydrolysis was determined from kinetic constant. It is filed as ADME. In short, it runs like this: (§2)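 Spontaneous hydrolysis in 0.1 M HEPES, 0.5 M NaCl, pH 7.5, 10% v/v DMSO final, 25 °C. Inhibitor added from 2.9–5.0 mM DMSO stock. Ring opening followed as absorbance decrease at 385 nm (ε385 = 3300 M⁻¹ cm⁻¹). Half-life from the first-order rate. Two determinations, standard errors ±15% or less.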

For series [5], the target named is T3, Cathepsin G (Homo sapiens) (UniProt P08311).
T3 sequence (whole entry): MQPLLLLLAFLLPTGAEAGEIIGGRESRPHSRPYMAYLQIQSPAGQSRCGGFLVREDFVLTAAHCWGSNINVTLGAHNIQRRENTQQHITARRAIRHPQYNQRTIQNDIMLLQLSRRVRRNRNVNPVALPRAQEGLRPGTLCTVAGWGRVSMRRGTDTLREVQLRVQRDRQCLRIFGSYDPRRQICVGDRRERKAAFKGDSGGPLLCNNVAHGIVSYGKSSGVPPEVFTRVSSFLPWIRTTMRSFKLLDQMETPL
In words: The second order inactivation rate constant was expressed as inhibition of cathepsin G (Cat G).Inhibitor concentrations were 35-710 uM. In short, it runs like this: as §1

In series [6] the target is T1, Neutrophil elastase (Homo sapiens). In words: Second order inactivation rate constant for inhibition of human leukocyte elastase. In short, it runs like this:
as §1

Series [7] has the same target. In words: The second order inactivation rate constant expressed as inhibition of human leukocyte elastase (HLE). Inhibitor concentrations were 0.07-710 uM. In short, it runs like this: as §1
Series [8] shares this target. In words: Inhibition of human leukocyte elastase. In short, it runs like this: as §1
In series [9] the target is T2, Chymotrypsin-like elastase family member 2A (Sus scrofa). In words: The second order inactivation rate constant expressed as inhibition of porcine pancreatic elastase (PPE).Inhibitor concentrations were 0.04-2.0 mM.
Series [10] deals with Chymotrypsinogen A (Bos taurus) (UniProt P00766). In words: The second order inactivation rate constant was expressed as inhibition of chymotrypsin (ChT).Inhibitor concentrations were 360-570 uM. In short, it runs like this: as §1
For series [11], the target named is T1, Neutrophil elastase (Homo sapiens). Briefly: The second order inactivation rate constant was expressed as inhibition of human leukocyte elastase (HLE). Inhibitor concentrations were 0.4-4 uM. In short, it runs like this:
as §1

In series [12] the target is T2, Chymotrypsin-like elastase family member 2A (Sus scrofa). In words: The second order inactivation rate constant was expressed as inhibition of porcine pancreatic elastase (PPE).Inhibitor concentrations were 2-600 uM. In short, it runs like this: as §1
For series [13] the target is unchanged. In words: Percent activity regained after 17h of incubation with hydroxylamine (Non-preincubated Pancreatic elastase). In short, it runs like this:
(§3)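 Without preincubation, hydroxylamine was added immediately after inhibition at [I]/PPE 200:1, and activity was read after 17 h. With preincubation, the 1:1 [I]/PPE complex stood 20 h at room temperature in buffer before hydroxylamine was added. Activity read at 1–17 h.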

Series [14] shares this target. Briefly: Percent activity regained after 20h of pre-incubation before addition of hydroxylamine (Preincubated Pancreatic elastase). In short, it runs like this: as §3
Series [15] deals with T3, Cathepsin G (Homo sapiens). In words: The second order inactivation rate constant was expressed as inhibition of cathepsin G(Cat G).Inhibitor concentrations were 35-710 uM; No inhibition. In short, it runs like this:
as §1

The target of series [16] is T3, Cathepsin G (Homo sapiens). In words: Inhibition of cathepsin G at 35-710 uM. In short, it runs like this: as §1
In series [17] the target is T1, Neutrophil elastase (Homo sapiens). Briefly: The second order inactivation rate constant was expressed as inhibition of human leukocyte elastase. In short, it runs like this:
as §1

The target in series [18] is Chymotrypsinogen A (Bos taurus) (UniProt P00766). In words: The second order inactivation rate constant was expressed as inhibition of chymotrypsin (ChT).Inhibitor concentrations were 1.7-58 uM;No inhibition. In short, it runs like this: as §1
Series [19] concerns the target T2, Chymotrypsin-like elastase family member 2A (Sus scrofa). Briefly: The second order inactivation rate constant was expressed as inhibition of porcine pancreatic elastase (PPE).Inhibitor concentrations were 0.04-2.0 uM;No inhibition. The settings on record: in the assay text read “0.04-2.0 mM” for “0.04-2.0 uM”. In short, it runs like this:
as §1

Series [20] can be described thus: Half-life for hydrolysis of compound was determined from kinetic constant. It is filed as ADME. In short, it runs like this: as §2
Series [21] has as its target T2, Chymotrypsin-like elastase family member 2A (Sus scrofa). Briefly: Percent activity regained after 17h of incubation with hydroxylamine (Non-preincubated PPE). In short, it runs like this:
as §3

Active and inactive are the calls of the source. No cut-off for these calls is given here.

With `CCCOc1oc(=O)c2cc(NC(=O)NCC)ccc2c1Cl`, the k obs / 1 in series [1] was 12000 M⁻¹ s⁻¹; in [2], > 280000 M⁻¹ s⁻¹; in [3], 220 M⁻¹ s⁻¹.
`Nc1ccc2c(Cl)c(OCCCBr)oc(=O)c2c1`: the half-life (commonly the time in which the quantity being followed falls by half) in series [4] was 3.2 h. For the same molecule, the results for the K obs / 1 in series [5], in series [7] and in [9] were 210 M⁻¹ s⁻¹, 4000 M⁻¹ s⁻¹ and 10 M⁻¹ s⁻¹, respectively. In series [6], this molecule registered a k obs / 1 of 4000 M⁻¹ s⁻¹. Besides, the [I] in series [8] stood at 3.4 µM.
Turning to `COc1oc(=O)c2cc(NC(=O)C(Cc3ccccc3)NC(=O)c3ccc(NC(=O)Nc4ccccc4)cc3)ccc2c1Cl` (stereo unspecified), the values for the k obs / 1 in series [10], in series [11] and in series [12] were 10 M⁻¹ s⁻¹, 15000 M⁻¹ s⁻¹ and 68 M⁻¹ s⁻¹, respectively.
Regarding `COc1oc(=O)c2cc(NC(=O)C(Cc3ccccc3)NC(=O)c3cccc(NC(=O)Nc4ccccc4)c3)ccc2c1Cl` (stereo unspecified), the k obs / 1 in [10] was 110 M⁻¹ s⁻¹; in series [11], 28000 M⁻¹ s⁻¹; in series [12], 54 M⁻¹ s⁻¹.
In the case of `COc1oc(=O)c2cc(NC(=O)[C@H](Cc3ccccc3)NC(=O)c3ccc([N+](=O)[O-])cc3)ccc2c1Cl`, the k obs / 1 in [10] came to 30 M⁻¹ s⁻¹; in [11] it was 130000 M⁻¹ s⁻¹; in series [12], 64 M⁻¹ s⁻¹. The figures for the Activity regained in [13] and in [14] were 91% and 6%, respectively.
In the case of `COc1oc(=O)c2cc(NC(=O)[C@H](Cc3c[nH]c4ccccc34)NC(=O)OC(C)(C)C)ccc2c1Cl`, the k obs / 1 in [10] came out at 33 M⁻¹ s⁻¹; in series [11], 79000 M⁻¹ s⁻¹; in series [12], 5800 M⁻¹ s⁻¹.
Consider `CCCOc1oc(=O)c2cc(NC(=O)[C@H](Cc3ccccc3)NS(=O)(=O)c3ccc(C)cc3)ccc2c1Cl`, for which the k obs / 1 in [1] came out at 6100 M⁻¹ s⁻¹; in [2] it was 33000 M⁻¹ s⁻¹; in series [3], 520 M⁻¹ s⁻¹.
In the case of `CCCOc1oc(=O)c2cc(NC(=O)Nc3ccccc3)ccc2c1Cl`, the k obs / 1 in series [1] amounted to 5200 M⁻¹ s⁻¹; in series [2], 140000 M⁻¹ s⁻¹; in series [3] it was 1600 M⁻¹ s⁻¹.
With `CC(C)(C)OC(=O)N[C@H](Cc1ccccc1)C(=O)Nc1ccc2c(Cl)c(OCCCBr)oc(=O)c2c1`, the “K obs / 1” value in series [15] was “inactive”. The molecule further had a K obs / 1 in [7] of 1480 M⁻¹ s⁻¹.
Consider `Nc1ccc2c(Cl)c(OCCBr)oc(=O)c2c1`, for which, in series [4], the half-life is 2.4 h. In addition, the K obs / 1 came out at 410 M⁻¹ s⁻¹ in [16], 200000 M⁻¹ s⁻¹ in [17] and 1000 M⁻¹ s⁻¹ in [9]. In addition, the [I] in series [8] was determined as 0.07 µM.
Regarding `O=C(CCc1ccccc1)Nc1ccc2c(Cl)c(OCCCBr)oc(=O)c2c1`, the “K obs / 1” value in [15] was “inactive”.
For the molecule `O=C(CCC(=O)OCc1ccccc1)Nc1ccc2c(Cl)c(OCCBr)oc(=O)c2c1`, the “K obs / 1” value in series [18] and in [19] was “inactive” throughout. In [7], the K obs / 1 stood at 3210 M⁻¹ s⁻¹.
Take `CCOc1oc(=O)c2cc(N)ccc2c1Cl`: in [4], the half-life was 3.6 h. In addition, the k obs / 1 in series [6] came to 9400 M⁻¹ s⁻¹. Further, the [I] in series [8] stood at 4 µM.
Regarding `COc1oc(=O)c2cc(NC(=O)[C@H](Cc3ccccc3)NC(=O)c3cccc(C)c3)ccc2c1Cl`, the k obs / 1 in [10] amounted to 64 M⁻¹ s⁻¹; in series [11] it was 130000 M⁻¹ s⁻¹; in series [12], 1600 M⁻¹ s⁻¹. For the same molecule, the half-life in [20] is > 48 h.
On to `O=C(Nc1ccccc1)Nc1ccc2c(Cl)c(OCCBr)oc(=O)c2c1`, for which the “K obs / 1” value in series [15] was “inactive”. For the same molecule, the K obs / 1 in [7] was 1.2e+06 M⁻¹ s⁻¹; in [9], 36 M⁻¹ s⁻¹.
For the molecule `CC(C)(C)OC(=O)N[C@@H](Cc1ccccc1)C(=O)Nc1ccc2c(Cl)c(OCCCBr)oc(=O)c2c1`, the “K obs / 1” value in series [15] is “inactive”. The same molecule registered a K obs / 1 in [7] of 1320 M⁻¹ s⁻¹.
`CCCOc1oc(=O)c2cc(N)ccc2c1Cl` showed a half-life in [4] of 4.6 h. The k obs / 1 in [6] came out at 54000 M⁻¹ s⁻¹. Besides, in series [8], the [I] worked out at 2.6 µM.
On to `CCCOc1oc(=O)c2cc(N/C(S)=N/c3ccccc3)ccc2c1Cl`, for which the k obs / 1 in [1] is 240 M⁻¹ s⁻¹; in series [2] it was > 170000 M⁻¹ s⁻¹; in series [3], 59 M⁻¹ s⁻¹.
Take `COc1oc(=O)c2cc(NC(=O)[C@H](Cc3ccccc3)NC(=O)c3ccc(C)cc3)ccc2c1Cl`: the k obs / 1 in [10] amounted to 130 M⁻¹ s⁻¹; in [11], 170000 M⁻¹ s⁻¹; in series [12], 83 M⁻¹ s⁻¹. Also, the Activity regained in [13] worked out at 91%; in series [14], 14%. Further, in series [20], the half-life is > 48 h.
On to `COc1oc(=O)c2cc(NC(=O)CBr)ccc2c1Cl`, for which the K obs / 1 in series [10] is 350 M⁻¹ s⁻¹; in [11], 39000 M⁻¹ s⁻¹; in series [12], 3500 M⁻¹ s⁻¹.
Regarding `CCCOc1oc(=O)c2cc(N/C(S)=N/Cc3ccccc3)ccc2c1Cl`, the k obs / 1 in series [1] was 120 M⁻¹ s⁻¹; in [2], > 130000 M⁻¹ s⁻¹; in series [3], 79 M⁻¹ s⁻¹.
As for `COc1oc(=O)c2cc(NC(=O)[C@H](Cc3ccccc3)NC(=O)c3ccccc3)ccc2c1Cl`, the k obs / 1 worked out at 55 M⁻¹ s⁻¹ in [10], 180000 M⁻¹ s⁻¹ in [11] and 530 M⁻¹ s⁻¹ in [12]. For the same molecule, the Activity regained was found to be 91% in series [21] and 31% in [14]. Further, in [20], the half-life is > 48 h.
